Test results taken from ChEMBL document CHEMBL4028889 (2017).
Active and inactive are the calls of the source. No cut-off for these calls is given here.

Tests used:
SH-SY5Y = test: Neuroprotective activity against etoposide-induced apoptosis in human SH-SY5Y cells assessed as cell viability at 3 uM pretreated for 4 hrs followed by etoposide challenge measured after 12 to 48 hrs by PrestoBlue assay relative to control; format: functional; conditions: read-out: Activity
Method in brief: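 SH-SY5Y cells were plated at 50000/well and left overnight at 37 °C, 5% CO2. They were pretreated 4 h with compound, then given etoposide; methods give 5 μg/mL read at 48 h, while the legend states 5 μM for 12 h. PrestoBlue fluorescence (ex 560/em 590 nm).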

IMR90-c4 [1] = test: Neuroprotective activity against etoposide-induced apoptosis in human IMR90-c4 cells assessed as increase in cell viability at 3 to 30 uM pretreated for 4 hrs followed by etoposide challenge measured after 36 hrs by PrestoBlue assay; format: functional, cell-based
Method in brief: (§1)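 IMR90-c4 iPSC-derived neurons were plated at 16000 cells/well on poly-D-lysine/laminin and matured. They were pretreated 4 h with compound, then given 15 μg/mL etoposide. Viability was read at 36 h by PrestoBlue fluorescence (ex 560/em 590 nm).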

PC-12 [2] = test: Induction of autophagy in rat PC12 cells assessed as increase in beclin 1 expression at 3 uM after 24 hrs by Western blot method relative to control; format: functional
Method in brief: (§2)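 PC12 lysates were taken after 24 h of compound treatment. 50 μg protein was run on 10% SDS gel and transferred to nitrocellulose. Blots were blocked in 5% BSA, probed overnight at 4 °C with beclin 1 (1:2000) and actin (1:5000), then HRP secondary. Chemiluminescence was quantified by densitometry.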

PC-12 [3] = test: Induction of autophagy in rat PC12 cells at 3 uM after 48 hrs by MDC staining-based flow cytometric method relative to control; format: functional
Method in brief: (§3)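 PC12 cells were treated for 48 h and then stained with 0.5 mM monodansylcadaverine for 30 min at 37 °C. Trypsinized cells were pooled with floating cells and resuspended in PBS/1% FBS. 10000 cells were read by flow cytometry in the FITC channel after gating out debris. MDC staining is expressed relative to vehicle.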

PC-12 [4] = test: Neuroprotective activity against etoposide-induced apoptosis in rat PC12 cells assessed as increase in Bcl2/Bax ratio at 3 uM pretreated for 4 hrs followed by etoposide challenge measured after 48 hrs by Western blot method; format: functional, cell-based
Method in brief: (§4)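 PC12 cells were pretreated 4 h with compound before etoposide and lysed after 24 or 48 h. 50 μg protein was run on 10% SDS gel and blotted. Probes were Bcl-2 (1:1000), Bax (1:500) and actin, with HRP chemiluminescence and densitometric Bcl-2/Bax ratio. n = 2, mean ± SEM.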

PC-12 [5] = test: Neuroprotective activity against etoposide-induced apoptosis in rat PC12 cells assessed as cell viability at 3 uM pretreated for 4 hrs followed by etoposide challenge measured after 48 hrs by PrestoBlue assay (reference value: 52.13 +/- 1.13%); format: functional; conditions: read-out: Activity
Method in brief: (§5)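 PC12 cells were plated at 50000/well on collagen-coated plates and left overnight. They were pretreated 4 h with compound, then given 15 μg/mL etoposide. Viability was read at 48 h by PrestoBlue (ex 560/em 590 nm). n = 3, mean ± SEM, as % viability.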

[6] = biological target: T1, Glutamate [NMDA] receptor (Homo sapiens) (UniProt Q05586+Q12879+Q13224+O15399+O60391+Q14957+Q8TCU5); test: Antagonist activity at NMDA receptor in human IMR90-c4 cells assessed as decrease in NMDA-mediated reduction in cell viability at 30 uM by PrestoBlue assay; format: cell-based
Method in brief: (§6)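 IMR90-c4 iPSCs differentiated to neurons (NSC, NPC, then 21 days maturation on poly-D-lysine/laminin). Neurons challenged with 500 μM NMDA. Viability read with PrestoBlue. n = 1 with 4 technical replicates, mean ± SEM.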

[7] = Neuroprotective activity against etoposide-induced apoptosis in human IMR90-c4 cells assessed as cell viability at 3 uM pretreated for 4 hrs followed by etoposide challenge measured after 36 hrs by PrestoBlue assay relative to control; format: functional; conditions: read-out: Activity; method in brief: as §1
PC-12 [8] = test: Neuroprotective activity against etoposide-induced apoptosis in rat PC12 cells assessed as increase in Bcl2/Bax ratio at 3 uM pretreated for 4 hrs followed by etoposide challenge measured after 24 hrs by Western blot method; format: functional; method in brief: as §4
PC-12 [9] = test: Neuroprotective activity against H2O2-induced apoptosis in rat PC12 cells assessed as increase in cell viability at 1 to 30 uM after 4 hrs by PrestoBlue assay; format: functional, cell-based
Method in brief: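 PC12 cells were exposed to 400 μM H2O2 with compounds at 1–30 μM. Viability was measured after 4 h with PrestoBlue.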

[10] = biological target: T1, Glutamate [NMDA] receptor (Homo sapiens); test: Antagonist activity at NMDA receptor in human IMR90-c4 cells assessed as decrease in NMDA-mediated reduction in cell viability at 0.1 to 10 uM by PrestoBlue assay; format: cell-based; method in brief: as §6
PC-12 [11] = test: Neuroprotective activity in rat PC12 cells assessed as decrease in H2O2-induced reactive oxygen species generation at 10 uM by CellROX/DAPI-blue staining-based fluorescence microscopic method; format: functional, cell-based
Method in brief: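 PC12 cells were grown in RPMI with 10% horse serum and 5% FBS on collagen-coated plates. ROS was induced with H2O2 and cells exposed to compound. Staining used CellROX green plus DAPI, imaged by fluorescence microscopy at 40×.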

PC-12 [12] = test: Induction of autophagy in rat PC12 cells at 10 uM after 48 hrs by MDC staining-based flow cytometric method relative to control; format: functional; method in brief: as §3
PC-12 [13] = test: Neuroprotective activity against etoposide-induced apoptosis in rat PC12 cells assessed as cell viability at 0.1 uM pretreated for 4 hrs followed by etoposide challenge measured after 48 hrs by PrestoBlue assay relative to control; format: functional; conditions: read-out: Activity; method in brief: as §5
PC-12 [14] = test: Induction of autophagy in rat PC12 cells assessed as increase in beclin 1 expression after 24 hrs by Western blot method; format: functional, cell-based; method in brief: as §2
PC-12 [15] = test: Induction of autophagy in rat PC12 cells after 48 hrs by MDC staining-based flow cytometric method; format: functional, cell-based; method in brief: as §3
IMR90-c4 [16] = test: Neuroprotective activity against etoposide-induced apoptosis in human IMR90-c4 cells assessed as increase in cell viability at 10 to 30 uM pretreated for 4 hrs followed by etoposide challenge measured after 36 hrs by PrestoBlue assay; format: functional, cell-based
Method in brief: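 Neurons derived from IMR90-c4 iPSCs were seeded at 16000 cells/well on poly-D-lysine/laminin and matured at 37 °C, 5% CO2. Compound pretreatment lasted 4 h before 15 μg/mL etoposide. PrestoBlue fluorescence (ex 560/em 590 nm) was read after 36 h.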

In the case of `CCOC(=O)Nc1ccc(NCc2ccc(F)cc2)nc1N` [FLUPIRTINE], the viability at 3 µM (SH-SY5Y) is reported as 69%, the Activity (IMR90-c4 [1]) is reported as “Active” and the Activity (PC-12 [2]) is reported as 32%. For the same compound, the “fold change (FC)” value (PC-12 [3]) was 2, the Activity (PC-12 [4]) was “inactive” and the viability at 3 µM (PC-12 [5]) was 79.5%. The inhibition [6] was “Active”, the viability at 3 µM [7] was 70% and the Activity (PC-12 [8]) was 68%. The Activity (PC-12 [9]) was “Active”, the inhibition [10] was “inactive” and the Activity (PC-12 [11]) was “Active”. For the same compound, the “fold change (FC)” value (PC-12 [12]) was 8.

For `CCOC(=O)Nc1ccc(NCc2ccccc2)nc1`, the viability at 3 µM (PC-12 [5]) was 67.5%.

With `CCCOC(=O)Nc1ccc(NCc2ccc(F)cc2)nc1N` the viability at 3 µM (PC-12 [5]) was 46.7%.

For `CCOC(=O)Nc1ccc(NCc2ccc(C(F)(F)F)nc2)nc1N`, the viability at 0.1 µM (PC-12 [13]) was 74% and the viability at 3 µM (PC-12 [5]) was 81.6%.

`CCOC(=O)Nc1ccc(NCc2ccc(C)cc2)nc1N` showed a viability at 3 µM (PC-12 [5]) of 136%.

In the case of `CCOC(=O)Nc1ccc(OCc2ccc(C(F)(F)F)cc2)nc1N`, the Activity (PC-12 [4]) is reported as “inactive”, the Activity (PC-12 [14]) is reported as “Dose-dependent effect” and the viability at 3 µM [7] is reported as 65%.

In the case of `CCOC(=O)Nc1ccc(NCc2ccc(OC(F)(F)F)cc2)nc1N`, the Activity (IMR90-c4 [1]) is reported as “Active”, the viability at 0.1 µM (PC-12 [13]) is reported as 77% and the Activity (PC-12 [4]) is reported as “inactive”. The viability at 3 µM (PC-12 [5]) was 80.6%, the Activity (PC-12 [15]) was “Dose-dependent effect” and the Activity (PC-12 [14]) was “Dose-dependent effect”.

For `CCOC(=O)Nc1ccc(NCc2ccc(F)cc2)cc1N` [EZOGABINE], the Activity (IMR90-c4 [16]) was “Active”, the “fold change (FC)” value (PC-12 [3]) was 2 and the Activity (PC-12 [4]) was “inactive”. The inhibition [6] was “Active”, the Activity (PC-12 [8]) was 64% and the Activity (PC-12 [9]) was “Active”. For the same compound, the inhibition [10] was “inactive” and the Activity (PC-12 [11]) was “Active”.

Work on `Nc1nc(NCc2ccc(F)cc2)ccc1NC(=O)OCCCl` yielded a viability at 3 µM (PC-12 [5]) of 53.9%.

In the case of `CCOC(=O)Nc1cnc(NCc2ccc(F)cc2)cc1C`, the viability at 3 µM (PC-12 [5]) is reported as 53.8%.
